Columns and labels:
[1] = system: HepG2; assay: Antiproliferative activity against human HepG2 cells after 48 hrs by MTT assay; format: functional, cell-based; conditions: HepG2, 48 h
[2] = system: MCF7; assay: Antiproliferative activity against human MCF7 cells after 48 hrs by MTT assay; format: functional, cell-based; conditions: MCF7, 48 h
Summary of the method: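 Cells seeded at 30,000 per well, grown 24 h at 37 °C, 5% CO2, then exposed to 5-fold serial dilutions of compound (dissolved in 1% DMSO) for 48 h under same conditions. MTT added at 5 mg/mL; after lysis, absorbance read at 570 nm 4 h later. IC50 taken from exponential viability-versus-concentration curve relative to untreated controls.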

[3] = system: HepG2; assay: Potency index, ratio of erlotinib IC50 to compound IC50 for human HepG2 cells; format: functional

| Compound | IC50 [1] [µM] | IC50 [2] [µM] | Ratio IC50 [3] |
| --- | --- | --- | --- |
| O=C(CN1CCCC1)Nc1ccc2ncnc(Nc3ccc(Cl)c(C(F)(F)F)c3)c2c1 | > 100 | > 100 | – |
| O=C(CN1CCOCC1)Nc1ccc2ncnc(Nc3cccc(C(F)(F)F)c3)c2c1 | > 100 | 15 | – |
| CN1CCN(CC(=O)Nc2ccc3ncnc(Nc4ccc(Cl)cc4)c3c2)CC1 | > 100 | 15 | – |
| O=C(CN1CCOCC1)Nc1ccc2ncnc(Nc3ccc(Cl)c(C(F)(F)F)c3)c2c1 | > 100 | > 100 | – |
| O=C(CN1CCCCC1)Nc1ccc2ncnc(Nc3cccc(C(F)(F)F)c3)c2c1 | > 100 | > 100 | – |
| O=C(CN1CCOCC1)Nc1ccc2ncnc(Nc3cccc(Cl)c3)c2c1 | > 100 | > 100 | – |
| CN1CCN(CC(=O)Nc2ccc3ncnc(Nc4ccc(Br)cc4)c3c2)CC1 | > 100 | > 100 | – |
| O=C(CN1CCCCC1)Nc1ccc2ncnc(Nc3ccc(Cl)c(C(F)(F)F)c3)c2c1 | > 100 | > 100 | – |
| CN1CCN(CC(=O)Nc2ccc3ncnc(Nc4cccc(Br)c4)c3c2)CC1 | 25.3 | 10 | – |
| O=C(CN1CCOCC1)Nc1ccc2ncnc(Nc3ccc(Cl)cc3)c2c1 | > 100 | > 100 | – |
| CN1CCN(CC(=O)Nc2ccc3ncnc(Nc4ccc(Cl)c(C(F)(F)F)c4)c3c2)CC1 | 25.3 | > 100 | – |
| CN1CCN(CC(=O)Nc2ccc3ncnc(Nc4cccc(Cl)c4)c3c2)CC1 | > 100 | > 100 | – |
| CN1CCN(CC(=O)Nc2ccc3ncnc(Nc4cccc(C(F)(F)F)c4)c3c2)CC1 | > 100 | > 100 | – |
| O=C(CN1CCCC1)Nc1ccc2ncnc(Nc3cccc(C(F)(F)F)c3)c2c1 | 25.2 | > 100 | – |
| O=C(CN1CCOCC1)Nc1ccc2ncnc(Nc3ccc(Br)cc3)c2c1 | > 100 | > 100 | – |
| O=C(CN1CCOCC1)Nc1ccc2ncnc(Nc3cccc(Br)c3)c2c1 | 19 | 15 | – |

Now from value to compound, other results behind:

| IC50 [1] [µM] | IC50 [2] [µM] | Compound | Ratio IC50 [3] |
| --- | --- | --- | --- |
| > 100 | > 100 | O=C(CN1CCOCC1)Nc1ccc2ncnc(Nc3ccc(OCc4cccc(F)c4)cc3)c2c1 | – |
| 16 | > 100 | O=C(CN1CCCCC1)Nc1ccc2ncnc(Nc3ccc(Cl)cc3)c2c1 | – |
| > 100 | > 100 | O=C(CN1CCCC1)Nc1ccc2ncnc(Nc3cccc(Cl)c3)c2c1 | – |
| > 100 | > 100 | O=C(CN1CCCCC1)Nc1ccc2ncnc(Nc3ccc(Br)cc3)c2c1 | – |
| 16 | 3 | O=C(CN1CCCCC1)Nc1ccc2ncnc(Nc3cccc(Br)c3)c2c1 | – |
| 18 | 16 | O=C(CN1CCCC1)Nc1ccc2ncnc(Nc3ccc(Cl)cc3)c2c1 | – |
| > 100 | > 100 | O=C(CN1CCCC1)Nc1ccc2ncnc(Nc3ccc(OCc4ccccc4)cc3)c2c1 | – |
| 25.1 | 25 | O=C(CN1CCCC1)Nc1ccc2ncnc(Nc3ccc(OCc4cccc(F)c4)cc3)c2c1 | – |
| 12 | > 100 | O=C(CN1CCCCC1)Nc1ccc2ncnc(Nc3cccc(Cl)c3)c2c1 | 2 |
| > 100 | > 100 | O=C(CN1CCCC1)Nc1ccc2ncnc(Nc3ccc(Br)cc3)c2c1 | – |
| > 100 | 12 | O=C(CN1CCCC1)Nc1ccc2ncnc(Nc3cccc(Br)c3)c2c1 | – |
| > 100 | 25 | O=C(CN1CCOCC1)Nc1ccc2ncnc(Nc3ccc(OCc4ccccc4)cc3)c2c1 | – |
